According to ChEMBL document CHEMBL1138216, “Design and synthesis of novel derivatives of the muscarinic agonist tetra(ethylene glycol)(3-methoxy-1,2,5-thiadiazol-4-yl) [3-(1-methyl-1,2,5,6-tetrahydropyrid-3-yl)-1,2,5-thiadiazol-4-yl] ether (CDD-0304): effects of structural modifications on the binding and activity at muscarinic receptor …” (J Med Chem, 2006):
Substitutions are numbered along the chain they refer to. Active and inactive are the calls of the source. The calls are words filed in the database; no cut-off is given here.

Assays:
[1] = target: T1, Muscarinic acetylcholine receptor M1 (Homo sapiens) (UniProt P11229); assay: Agonist activity at human M1 receptor expressed in A9 L cells assessed as stimulation of phosphoinositide hydrolysis relative to carbachol; type: functional, cell-based; conditions: L929
T1 sequence (whole entry): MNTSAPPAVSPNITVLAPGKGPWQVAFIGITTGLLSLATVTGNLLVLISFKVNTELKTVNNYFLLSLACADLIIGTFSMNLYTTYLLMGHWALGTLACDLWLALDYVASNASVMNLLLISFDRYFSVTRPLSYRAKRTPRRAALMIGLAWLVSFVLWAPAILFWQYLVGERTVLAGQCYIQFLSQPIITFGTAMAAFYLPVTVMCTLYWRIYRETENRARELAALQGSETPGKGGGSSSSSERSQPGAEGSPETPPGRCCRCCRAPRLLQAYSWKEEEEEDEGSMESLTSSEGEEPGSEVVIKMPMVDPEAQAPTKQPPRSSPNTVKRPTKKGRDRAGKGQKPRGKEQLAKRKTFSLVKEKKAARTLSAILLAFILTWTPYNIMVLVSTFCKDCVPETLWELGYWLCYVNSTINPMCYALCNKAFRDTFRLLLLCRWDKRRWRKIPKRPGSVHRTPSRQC
In short: (§1)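 A9 L cells stably expressing the receptor, seeded 24 h, labelled overnight with 10 µCi/mL [3H]inositol in inositol-free DMEM; ligands in HBSS with 10 mM LiCl, 20 mM HEPES, 37 °C, 1 h; formic acid extraction, inositol phosphates counted by SPA beads.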

[2] = target: Muscarinic acetylcholine receptor M3 (Homo sapiens, UniProt P20309); assay: Agonist activity at human M3 receptor expressed in A9 L cells assessed as stimulation of phosphoinositide hydrolysis relative to carbachol; type: functional, cell-based; conditions: L929; in short: as §1
[3] = system: T2, Muscarinic acetylcholine receptor M1 (Homo sapiens), P11229 [E170K]; assay: Agonist activity at human M1 receptor E170K mutant expressed in A9 L cells assessed as stimulation of phosphoinositide hydrolysis relative to carbachol; type: functional, cell-based; conditions: L929; in short: as §1
T2 sequence (whole entry): T1 sequence (whole entry) with E170K

[4] = system: T3, Muscarinic acetylcholine receptor M1 (Homo sapiens), P11229 [Q185E]; assay: Agonist activity at human M1 receptor Q185E mutant expressed in A9 L cells assessed as stimulation of phosphoinositide hydrolysis relative to carbachol; type: functional, cell-based; conditions: L929; in short: as §1
T3 sequence (whole entry): T1 sequence (whole entry) with Q185E

[5] = target: T4, Muscarinic acetylcholine receptor M2 (Homo sapiens) (UniProt P08172); assay: Activity at human M2 receptor assessed as inhibition of forskolin-stimulated cAMP accumulation relative to carbachol; type: functional
T4 sequence (whole entry): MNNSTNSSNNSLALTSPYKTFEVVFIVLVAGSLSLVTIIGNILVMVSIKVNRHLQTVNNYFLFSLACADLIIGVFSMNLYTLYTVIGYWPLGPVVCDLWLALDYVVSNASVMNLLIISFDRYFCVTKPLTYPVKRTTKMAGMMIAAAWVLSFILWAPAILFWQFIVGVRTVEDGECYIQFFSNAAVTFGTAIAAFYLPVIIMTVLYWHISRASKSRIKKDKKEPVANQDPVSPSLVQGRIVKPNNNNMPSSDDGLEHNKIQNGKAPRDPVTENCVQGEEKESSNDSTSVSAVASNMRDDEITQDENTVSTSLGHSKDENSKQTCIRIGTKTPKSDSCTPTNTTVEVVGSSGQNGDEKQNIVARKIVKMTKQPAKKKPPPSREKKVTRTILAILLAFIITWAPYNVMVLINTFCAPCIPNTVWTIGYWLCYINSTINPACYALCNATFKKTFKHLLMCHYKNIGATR

[6] = target: T5, Muscarinic acetylcholine receptor M4 (Homo sapiens) (UniProt P08173); assay: Activity at human M4 receptor assessed as inhibition of forskolin-stimulated cAMP accumulation relative to carbachol; type: functional
T5 sequence (whole entry): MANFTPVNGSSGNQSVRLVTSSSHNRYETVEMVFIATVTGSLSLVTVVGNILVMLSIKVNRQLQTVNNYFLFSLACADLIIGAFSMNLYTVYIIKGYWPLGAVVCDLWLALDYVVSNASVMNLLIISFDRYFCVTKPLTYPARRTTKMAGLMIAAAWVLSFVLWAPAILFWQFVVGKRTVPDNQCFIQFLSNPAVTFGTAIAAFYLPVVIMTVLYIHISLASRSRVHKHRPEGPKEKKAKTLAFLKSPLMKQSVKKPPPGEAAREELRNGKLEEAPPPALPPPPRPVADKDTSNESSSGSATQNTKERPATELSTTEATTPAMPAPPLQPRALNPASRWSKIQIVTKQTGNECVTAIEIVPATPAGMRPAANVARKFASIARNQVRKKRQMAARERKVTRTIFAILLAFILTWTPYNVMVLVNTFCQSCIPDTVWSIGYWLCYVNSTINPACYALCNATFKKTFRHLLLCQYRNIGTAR

[7] = target: T6, Muscarinic acetylcholine receptor M1/M5 chimeric protein (Homo sapiens) (UniProt P11229+P08912); assay: Agonist activity at human M1/M5(o2) chimeric receptor expressed in A9 L cells assessed as stimulation of phosphoinositide hydrolysis relative to carbachol; type: functional, cell-based; conditions: L929; in short: as §1
[8] = target: T6, Muscarinic acetylcholine receptor M1/M5 chimeric protein (Homo sapiens); assay: Agonist activity at human M1/M5(o3) chimeric receptor expressed in A9 L cells assessed as stimulation of phosphoinositide hydrolysis relative to carbachol; type: functional, cell-based; conditions: L929; in short: as §1
[9] = target: T6, Muscarinic acetylcholine receptor M1/M5 chimeric protein (Homo sapiens); assay: Agonist activity at human M1/M5(o2o3) chimeric receptor expressed in A9 L cells assessed as stimulation of phosphoinositide hydrolysis relative to carbachol; type: functional, cell-based; conditions: L929; in short: as §1

T6 sequence (P08912 whole entry, looked up, change not shown, one chain of several): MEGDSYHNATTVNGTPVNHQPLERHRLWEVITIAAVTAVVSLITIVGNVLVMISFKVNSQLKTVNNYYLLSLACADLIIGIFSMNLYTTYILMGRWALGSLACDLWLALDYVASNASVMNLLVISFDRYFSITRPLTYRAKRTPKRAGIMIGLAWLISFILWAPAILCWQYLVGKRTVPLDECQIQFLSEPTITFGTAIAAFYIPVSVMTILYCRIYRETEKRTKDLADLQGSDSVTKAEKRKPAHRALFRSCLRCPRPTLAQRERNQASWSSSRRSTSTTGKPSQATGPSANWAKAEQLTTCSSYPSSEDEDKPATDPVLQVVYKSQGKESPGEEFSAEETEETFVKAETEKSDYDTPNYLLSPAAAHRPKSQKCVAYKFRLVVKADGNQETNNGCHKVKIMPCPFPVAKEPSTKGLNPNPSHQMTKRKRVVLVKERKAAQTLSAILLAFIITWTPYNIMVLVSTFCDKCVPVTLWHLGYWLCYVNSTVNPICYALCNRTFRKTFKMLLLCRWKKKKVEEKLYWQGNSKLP
Chain of Muscarinic acetylcholine receptor M3 (P20309 whole entry, looked up): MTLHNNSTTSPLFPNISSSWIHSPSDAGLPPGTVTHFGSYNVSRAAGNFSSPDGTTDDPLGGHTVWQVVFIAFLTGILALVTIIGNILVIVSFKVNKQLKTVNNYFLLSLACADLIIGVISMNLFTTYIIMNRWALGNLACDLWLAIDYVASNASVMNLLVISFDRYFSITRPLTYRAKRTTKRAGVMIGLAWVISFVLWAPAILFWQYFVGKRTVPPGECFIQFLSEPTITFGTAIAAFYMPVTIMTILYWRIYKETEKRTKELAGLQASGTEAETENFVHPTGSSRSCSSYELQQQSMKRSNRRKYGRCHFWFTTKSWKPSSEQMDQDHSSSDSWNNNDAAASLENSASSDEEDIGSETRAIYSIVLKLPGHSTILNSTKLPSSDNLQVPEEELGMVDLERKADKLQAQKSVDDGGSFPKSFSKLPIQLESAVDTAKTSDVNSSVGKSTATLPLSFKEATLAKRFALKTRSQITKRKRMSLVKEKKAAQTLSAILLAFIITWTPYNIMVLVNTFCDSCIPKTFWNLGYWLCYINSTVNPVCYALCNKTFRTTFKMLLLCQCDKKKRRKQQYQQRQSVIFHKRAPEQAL

COc1nsnc1OCCOCCOCCOCCOc1nsnc1C1=CCCN(C)C1
Smax [1]: 47% | Activity [2]: inactive | Smax [3]: 27% | Smax [4]: 14% | Imax [5]: 120% | Imax [6]: 40% | Smax [7]: 20% | Smax [8]: 9.7% | Smax [9]: 5.3%

CCCCCCOc1nsnc1C1=CCCN(C)C1 [XANOMELINE]
Smax [1]: 71% | Smax [2]: 80% | Smax [3]: 31% | Smax [4]: 86% | Activity [5]: inactive | Imax [6]: 77% | Smax [7]: 75% | Smax [8]: 21% | Smax [9]: 20%
